The sample as a whole holds a higher share of hits than the screen did.
DTT redox prof = compounds producing H2O2 with reducing agent – biochemical, NIH compound library profiling, artefact control for MLSCN library redox annotation, primary screen; DTT-dependent redox cycling H2O2, phenol red/HRP absorbance; 100% = 100 µM peroxide control, 0% = buffer; AID 878; 0.03% of 200,000 active; activation, % at 10 µM;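 active = activation of at least 50% relative to the plate's high and low controls in the primary single-dose screen; inactive = activation below 50%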;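 also: compound incubated with DTT at 0.8 mM final as the reducing agent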
Diaphorase inh = diaphorase inhibition or chemical oxidation counter-screen; AID 1217; diaphorase resazurin-to-resorufin fluorescence, NADH, 16 min; bacterial (C. kluyveri) enzyme, not human; inhibition, % at 20 µM; 0.69% of 190,000 active;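 active = primary screen inhibition at 20 µM above a set limit, cut at about 50% in these data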;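 also: plate controls were DMSO with full reaction for no effect and wells lacking NADH for full effect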
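Assay system: diaphorase enzyme from Clostridium kluyveri. Quantity: enzyme working solution with 0.14 U/mL diaphorase. Schedule: reaction incubation of 16 min at room temperature. Technique: resorufin fluorescence, excitation 544 nm, emission 590 nm. Controls: No-NADH positive control and DMSO neutral control.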
Diaphorase act = diaphorase activation or chemical reduction counter-screen; 0.005% of 190,000 active; AID 1229; activation factor at 20 µM; Diaphorase/resazurin coupled assay, resorufin fluorescence, 16 min; stronger effect = higher value; 1 = vehicle wells, 0 = NADH-free wells;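 active = diaphorase activity raised at least twofold by the compound at 20 µM; inactive = activation factor below 2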
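Assay system: Purified diaphorase enzyme from Clostridium kluyveri | Amount: Enzyme 0.07 U/mL final | Dosing: Compound 20 µM once, DMSO 1% | Timing: 16 min reaction at room temperature | Detection: Fluorescence, excitation 544 nm and emission 590 nm | Evaluation: Higher resorufin formation from activation or reduction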
G6PDH counter = L. mesenteroides G6PDH inhibition counter-screen; Purified L. mesenteroides G6PDH, diaphorase/resazurin coupled fluorescence, 45 min; inhibition, % at 5 µM; 0.12% of 200,000 active
PfG6PD inh = PfG6PD (Plasmodium falciparum) enzyme inhibition | AID 504690 | 0.78% of 350,000 active | inhibition, % at 20 µM | PfGluPho enzyme, NADPH resazurin-diaphorase fluorescence;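 active = inhibition reaching at least a set limit at 20 µM in the primary screen, cut at about 59% in these data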;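 also: 0% = DMSO wells with substrate and 100% = DMSO wells lacking glucose-6-phosphate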
Lmaj promast = inhibitors of Leishmania major promastigote growth; Leishmania major promastigotes, resazurin fluorescence viability; inhibition, % at 10 µM; 9% of 200,000 active; AID 1063;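 also: promastigotes grown with compound for 44 hours at 28 °C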
* = called active by the depositor. Rule as the data show it, unless noted: active = inhibition above about 50%; inactive = the rest.

What do the screens show for `CCOC(=O)c1c(NC(=O)CSc2nnnn2-c2ccc(OC)cc2)sc(C)c1C`?
DTT redox prof: 0; Diaphorase inh: 4; Diaphorase act: 1; G6PDH counter: 5; PfG6PD inh: 90*; Lmaj promast: -5

Results for CCn1c(C)nnc1SCC(=O)Nc1ccc(Cl)cc1 ?
PfG6PD inh: 11

What do the screens show for `O=C(NNC(=S)NC(=O)c1ccccc1[N+](=O)[O-])c1ccccc1O`?
DTT redox prof: 0; Diaphorase inh: 59*; Diaphorase act: 0.4; G6PDH counter: 5; PfG6PD inh: -44; Lmaj promast: -1

What do the screens show for `CS(=O)(=O)C1=NSC2=NC(=O)/C(=C\c3ccc(OC(=O)c4ccco4)c(Br)c3)C(=N)N21`?
PfG6PD inh: 2

How did CSCCC(NC(=O)c1ccc(C(C)(C)C)cc1)C(=O)O (stereo not given) do in these assays?
DTT redox prof: 0; Diaphorase inh: 8; Diaphorase act: 0.9; G6PDH counter: -1; PfG6PD inh: 19; Lmaj promast: 2

How did c1ccc(CNc2nc3ccccc3[nH]2)cc1 do in these assays?
DTT redox prof: 1; Diaphorase inh: 16; Diaphorase act: 0.8; G6PDH counter: 4; PfG6PD inh: 18; Lmaj promast: 35

What do the screens show for `Clc1ccc(OCCn2ccnc2)cc1Cl`?
PfG6PD inh: 0

How did CCCCCCNC(=O)N[C@@H](C(=O)NCCC[C@H]1CN2C(=NC[C@@H]2Cc2ccccc2)N1CCc1cccc(OC)c1)C(C)C do in these assays?
PfG6PD inh: 64*

What do the screens show for `COc1cccc(C2c3c(C)nn(-c4ccc([N+](=O)[O-])cc4)c3N=C3C(=O)Nc4ccccc4N32)c1` (stereo not given)?
DTT redox prof: -2; Diaphorase inh: 11; Diaphorase act: 0.9; G6PDH counter: 10; PfG6PD inh: 14; Lmaj promast: 65*

Results for N#Cc1c(NCCO)nc(NCc2ccccc2)c2c1CCN(Cc1ccccc1)C2 ?
DTT redox prof: 0; Diaphorase inh: 59*; Diaphorase act: 0.4; G6PDH counter: 38; PfG6PD inh: 30; Lmaj promast: 13

Results for COc1cccc(N2CCN(C(=O)c3cccc(NC4=NC5CS(=O)(=O)CC5S4)c3)CC2)c1 (stereo not given) ?
PfG6PD inh: 15

Results for COc1ccc(NS(=O)(=O)c2cc(NC(=O)CNC(=O)c3cccc(OC)c3)ccc2C)cc1 ?
DTT redox prof: 0; Diaphorase inh: 24; Diaphorase act: 0.8; G6PDH counter: 7; PfG6PD inh: -2; Lmaj promast: 61*

Results for COCCn1cnc2c1c(=O)n(CC(=O)OCC(=O)NCCCc1ccccc1)c(=O)n2Cc1ccccc1 ?
DTT redox prof: 0; Diaphorase inh: 14; Diaphorase act: 0.9; G6PDH counter: 16; PfG6PD inh: -2; Lmaj promast: 51*

How did O=C(CC1C[C@H](C(=O)N2CCCCC2)[C@@]2(CCc3ccccc3)c3[nH]c4ccccc4c3CCN2C1=O)NCCc1ccccn1 (stereo not given in full) do in these assays?
PfG6PD inh: 17

How did Cc1nc2cc(-c3cccc(F)c3)nn2c(C)c1CCC(=O)NC(C)CCc1ccco1 (stereo not given) do in these assays?
DTT redox prof: -1; Diaphorase inh: 17; Diaphorase act: 0.8; G6PDH counter: -6; PfG6PD inh: 7; Lmaj promast: 100*

Results for CCOC(=O)c1c(N)sc2c1CCN(CCc1ccccc1)C2 ?
PfG6PD inh: 3

What do the screens show for `CC(C)COP(=O)(CNC(=O)CN1C(=O)c2ccccc2S1(=O)=O)OCC(C)C`?
DTT redox prof: 0; Diaphorase inh: -1; Diaphorase act: 1; G6PDH counter: -3; PfG6PD inh: -11; Lmaj promast: -2

How did O=C(NCCNC1CCN(Cc2ccccc2)CC1)c1cccs1 do in these assays?
DTT redox prof: -1; Diaphorase inh: 13; Diaphorase act: 0.9; G6PDH counter: 8; Lmaj promast: 88*

Results for CC(Oc1ccc2ccc(=O)oc2c1)C(=O)c1ccccc1 (stereo not given) ?
DTT redox prof: 0; Diaphorase inh: -6; Diaphorase act: 1.1; G6PDH counter: 10; PfG6PD inh: -57; Lmaj promast: 69*

How did Cc1ccc(C(=O)CSC2=C(C#N)C(c3ccco3)C3=C(CC(C)(C)CC3=O)N2)cc1 (stereo not given) do in these assays?
DTT redox prof: 1; Diaphorase inh: 28; Diaphorase act: 0.7; G6PDH counter: 3; PfG6PD inh: 11; Lmaj promast: 90*

Results for CCOc1cc(CNCCSc2nnnn2C)cc(Br)c1OCc1ccc(F)cc1 ?
DTT redox prof: 0; Diaphorase inh: 6; Diaphorase act: 0.9; G6PDH counter: -22; PfG6PD inh: 17; Lmaj promast: 50*

Results for CC1Sc2ccc(S(=O)(=O)CCC(=O)N3CCc4ccccc43)cc2NC1=O (stereo not given) ?
PfG6PD inh: 8

What do the screens show for `O=S(=O)(c1ccc(NC(=S)NN=C2CCCCC2)cc1)N1CCOCC1`?
DTT redox prof: -2; Diaphorase inh: 16; Diaphorase act: 0.8; G6PDH counter: 6; PfG6PD inh: 8; Lmaj promast: -6

Results for O=C(CCN1CCN(c2ccccc2)CC1)N/N=C/c1ccccc1O ?
DTT redox prof: -3; Diaphorase inh: 8; Diaphorase act: 0.9; G6PDH counter: -10; PfG6PD inh: -14; Lmaj promast: 98*

Results for COc1ccc(/C=C2/C(=O)N(c3ccccc3)N=C2C)cc1OC ?
PfG6PD inh: 0

What do the screens show for `COc1ccc(N(Cc2ccco2)C(=O)c2ccccc2F)cc1OC`?
DTT redox prof: 0; Diaphorase inh: 14; Diaphorase act: 0.9; G6PDH counter: -1; PfG6PD inh: 3; Lmaj promast: 59*

What do the screens show for `Cc1ccc(CN(C(=O)N2CCN(C)CC2)S(=O)(=O)c2ccc(C)cc2)cc1`?
PfG6PD inh: 1

How did CC/C(=N/NC(=O)c1ccccc1O)c1c(C)[nH]n(-c2ccccc2)c1=O do in these assays?
PfG6PD inh: -40

Results for Cc1cc2cc(C(c3nnnn3CC3CCCO3)N3CCCc4ccccc43)c(=O)[nH]c2cc1C (stereo not given) ?
DTT redox prof: 2; Diaphorase inh: 50; Diaphorase act: 0.5; G6PDH counter: 22; PfG6PD inh: -2; Lmaj promast: 8

What do the screens show for `COc1ccc(NC(=O)CS(=O)(=O)c2cn(CC(=O)N(C(C)C)C(C)C)c3ccccc23)c(OC)c1`?
PfG6PD inh: -4

Compound activity as filed in PubChem.
